The text below walks through data of ChEMBL document CHEMBL4130626, “α-Arylidene Diacylglycerol-Lactones (DAG-Lactones) as Selective Ras Guanine-Releasing Protein 3 (RasGRP3) Ligands” (J Med Chem, 2018).

In general, Ki refers to a measure of affinity in units of concentration, obtained from inhibition or displacement. What is called EC50 is the midpoint of the concentration-response curve.

Calls of active or inactive are those of the source. The calls are words filed in the database; no cut-off is given here.

The species named for test [1] is Homo sapiens. Nature of the test: Selectivity ratio of EC50 for PKCdelta (unknown origin) expressed in HEK293 cells harboring GFP-tagged RasGRP3 to EC50 for GFP-tagged RasGRP3 (unknown origin) expressed in HEK293 cells assessed as ERK1/2 phosphorylation. Format: cell-based.
For test [2], the species on record is Homo sapiens. Briefly: Selectivity ratio of EC50 for PKCdelta (unknown origin) expressed in HEK293 cells harboring GFP-tagged RasGRP1 to EC50 for GFP-tagged RasGRP1 (unknown origin) expressed in HEK293 cells assessed as ERK1/2 phosphorylation. Format: cell-based.
In test [3] the target is T1, Ras guanyl-releasing protein 3 (Homo sapiens, UniProt Q8IV61).
T1 sequence (Q8IV61 whole entry): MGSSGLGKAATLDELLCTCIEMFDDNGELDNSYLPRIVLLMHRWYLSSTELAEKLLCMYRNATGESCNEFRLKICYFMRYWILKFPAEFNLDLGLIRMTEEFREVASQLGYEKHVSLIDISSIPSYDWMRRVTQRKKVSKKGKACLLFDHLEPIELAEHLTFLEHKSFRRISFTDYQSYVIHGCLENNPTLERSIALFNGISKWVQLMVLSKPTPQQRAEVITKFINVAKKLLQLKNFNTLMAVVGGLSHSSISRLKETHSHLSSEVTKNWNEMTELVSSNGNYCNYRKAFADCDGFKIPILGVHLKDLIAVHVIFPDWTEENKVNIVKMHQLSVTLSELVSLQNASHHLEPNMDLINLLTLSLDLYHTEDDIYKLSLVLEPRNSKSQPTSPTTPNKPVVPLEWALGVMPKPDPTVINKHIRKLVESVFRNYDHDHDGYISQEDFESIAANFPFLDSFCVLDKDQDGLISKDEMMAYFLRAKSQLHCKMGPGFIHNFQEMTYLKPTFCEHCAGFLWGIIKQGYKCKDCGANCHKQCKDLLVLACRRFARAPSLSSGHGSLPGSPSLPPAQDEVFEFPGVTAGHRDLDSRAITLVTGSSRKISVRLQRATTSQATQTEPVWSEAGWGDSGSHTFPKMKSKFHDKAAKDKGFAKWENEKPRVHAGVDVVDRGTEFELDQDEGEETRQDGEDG
Briefly: Displacement of [3H]PDBu from full length MBP-tagged human RasGRP3 expressed in Escherichia coli BL21 (DE3) after 5 mins by scintillation counting. In short, it runs like this: (§1)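 Competition of [3H]PDBu binding by polyethylene glycol precipitation, with 100 µg/ml phosphatidylserine and ≤0.003% Triton X-100, 5 min at 37 °C. Proteins: full-length purified human PKCα, PKCε; full-length RasGRP1; MBP-RasGRP3 from E. coli BL21(DE3) induced with 0.3 mM IPTG 6 h at room temperature. Ki mean ± SEM of ≥2 experiments, triplicate points.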
(Displacement assays read how much labelled ligand stays bound in the presence of the test substance.)

Test [4] is filed under the species Homo sapiens. Briefly: Selectivity ratio of EC50 for PKCdelta (unknown origin) expressed in human LNCAP cells harboring GFP-tagged RasGRP3 to EC50 for GFP-tagged RasGRP3 (unknown origin) expressed in human LNCAP cells. Format: cell-based.
Test [5] deals with Protein kinase C delta type (Homo sapiens, UniProt Q05655). Nature of the test: Activation of PKCdelta (unknown origin) expressed in HEK293 cells harboring GFP-tagged RasGRP3 assessed as phosphorylation at ser299 residues after 30 mins by immunoblot method. Format: cell-based. Put shortly: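 Cells are GFP-RasGRP3-transfected HEK293, grown in EMEM + 10% FBS. Exposed 30 min at 37 °C, 5% CO2, to half-log concentrations up to 10 µM, 1000 nM PMA or DMSO. Lysed in RIPA with protease and phosphatase inhibitors. 50 µg protein run on 10% SDS-PAGE and blotted for phospho-PKCδ S299; anti-GFP used as loading control. Signal normalised to 1000 nM PMA. EC50 is the mean of n = 3.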
Sequence of Protein kinase C delta type (Q05655 whole entry): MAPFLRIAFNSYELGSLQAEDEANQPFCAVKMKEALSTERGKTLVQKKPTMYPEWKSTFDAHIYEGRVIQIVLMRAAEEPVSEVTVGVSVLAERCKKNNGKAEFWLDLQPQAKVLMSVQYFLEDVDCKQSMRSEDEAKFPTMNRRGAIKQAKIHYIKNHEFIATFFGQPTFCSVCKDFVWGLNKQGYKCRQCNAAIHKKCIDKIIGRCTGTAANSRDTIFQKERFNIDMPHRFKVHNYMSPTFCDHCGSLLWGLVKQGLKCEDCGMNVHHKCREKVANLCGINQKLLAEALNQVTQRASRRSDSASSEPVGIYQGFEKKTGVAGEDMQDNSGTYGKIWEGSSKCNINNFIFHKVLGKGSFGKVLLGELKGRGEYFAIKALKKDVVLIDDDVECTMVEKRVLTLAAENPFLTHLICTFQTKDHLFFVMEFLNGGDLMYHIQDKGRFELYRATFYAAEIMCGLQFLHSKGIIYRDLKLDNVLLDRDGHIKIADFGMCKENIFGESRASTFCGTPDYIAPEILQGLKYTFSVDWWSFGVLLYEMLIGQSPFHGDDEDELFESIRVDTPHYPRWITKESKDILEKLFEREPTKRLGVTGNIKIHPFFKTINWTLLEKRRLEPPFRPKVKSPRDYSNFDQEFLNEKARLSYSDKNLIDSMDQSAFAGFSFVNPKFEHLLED

Test [6] has as its target T2, Ras guanyl-releasing protein 3 (Homo sapiens) (UniProt Q8IV61).
T2 sequence (whole entry): T1 sequence (Q8IV61 whole entry)
Briefly: Displacement of [3H]PDBu from full length MBP-tagged human RasGRP3 expressed in Escherichia coli BL21 (DE3) after 5 mins in presence of phosphatidylserine by scintillation counting. Put shortly: as §1

Test [7] concerns the target T3, Protein kinase C epsilon type (Homo sapiens, UniProt Q02156).
T3 sequence (Q02156 whole entry): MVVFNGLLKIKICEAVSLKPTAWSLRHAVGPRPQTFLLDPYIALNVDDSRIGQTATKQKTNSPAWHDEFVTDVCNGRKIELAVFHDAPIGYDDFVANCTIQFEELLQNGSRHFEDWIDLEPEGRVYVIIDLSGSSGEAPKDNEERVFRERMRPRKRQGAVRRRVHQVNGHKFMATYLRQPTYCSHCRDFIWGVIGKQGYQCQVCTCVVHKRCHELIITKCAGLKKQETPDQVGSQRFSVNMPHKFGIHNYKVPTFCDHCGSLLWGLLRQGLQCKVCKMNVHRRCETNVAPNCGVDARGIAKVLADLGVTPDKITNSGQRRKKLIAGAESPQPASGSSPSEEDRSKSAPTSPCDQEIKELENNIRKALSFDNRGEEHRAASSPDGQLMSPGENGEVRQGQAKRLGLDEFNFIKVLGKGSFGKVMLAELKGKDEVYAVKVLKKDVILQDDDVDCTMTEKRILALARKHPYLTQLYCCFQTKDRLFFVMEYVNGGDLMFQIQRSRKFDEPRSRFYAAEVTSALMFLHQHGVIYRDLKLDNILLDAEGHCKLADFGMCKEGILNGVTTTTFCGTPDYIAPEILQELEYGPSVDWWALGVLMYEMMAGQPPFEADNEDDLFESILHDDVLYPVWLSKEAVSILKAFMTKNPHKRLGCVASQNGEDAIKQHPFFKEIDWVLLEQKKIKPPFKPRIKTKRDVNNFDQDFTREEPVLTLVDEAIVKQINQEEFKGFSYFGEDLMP
Briefly: Displacement of [3H]PDBu from full length recombinant human PKCepsilon expressed in baculovirus expression system after 5 mins by scintillation counting. In short, it runs like this:
as §1

Test [8] addresses T1, Ras guanyl-releasing protein 3. Nature of the test: Activation of GFP-tagged RasGRP3 (unknown origin) expressed in HEK293 cells assessed as ERK1/2 phosphorylation after 30 mins by immunoblot method. Format: cell-based. Put shortly:
(§2)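 Cells expressing GFP-RasGRP1/3 (HEK293 or LNCaP, 48 h after plating, transfected; expression checked by fluorescence 24-48 h later) or Ramos with endogenous RasGRP3 treated with half-log increasing concentrations (max 10 µM), 1000 nM PMA or DMSO, 37 °C, 30 min, 5% CO2. RasGTP by Raf1 RBD bead pulldown and anti-Pan-Ras immunoblot; pERK by western blot. Band intensities normalized to 1000 nM PMA; EC50 from n = 3.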
Background: Immunoblotting shows a protein as a band on a membrane.

Test [9] has the same target. Nature of the test: Activation of RasGRP3 in human Ramos cells after 30 mins by immunoblot method. Format: cell-based. In short, it runs like this:
as §2

As for `Cn1cc(/C=C2\CC(CO)(COC(=O)C(C)(C)C)OC2=O)c2ccccc21` (centres undefined), the Ratio EC50 in the test listed under Homo sapiens [1] was 3.6; in the test listed under Homo sapiens [2] it was 2.6; in the test filed under Homo sapiens [4], 12.9. Besides, the values for the Ki in test [3] and in test [7] were 1.75 nM and 78.9 nM, respectively. The results for the EC50 in test [5], in test [8] and in test [9] were 16900 nM, 4660 nM and 860 nM, respectively. In addition, the inhibition result in [6] is “Active”.
